Results as given in ChEMBL document CHEMBL1128440 (J Med Chem, 1995).
Values joined by “and” are separate entries in the source; they are usually repeats but may differ in a detail not shown here. Equal values may be shown once.

Tests used:
[1] = biological target: T1, Progesterone receptor (Homo sapiens) (UniProt P06401); test: Relative binding affinity against progesterone receptor at 0 degree Celsius determined in a competitive radiometric binding assay (R5020=100%).
T1 sequence (whole entry): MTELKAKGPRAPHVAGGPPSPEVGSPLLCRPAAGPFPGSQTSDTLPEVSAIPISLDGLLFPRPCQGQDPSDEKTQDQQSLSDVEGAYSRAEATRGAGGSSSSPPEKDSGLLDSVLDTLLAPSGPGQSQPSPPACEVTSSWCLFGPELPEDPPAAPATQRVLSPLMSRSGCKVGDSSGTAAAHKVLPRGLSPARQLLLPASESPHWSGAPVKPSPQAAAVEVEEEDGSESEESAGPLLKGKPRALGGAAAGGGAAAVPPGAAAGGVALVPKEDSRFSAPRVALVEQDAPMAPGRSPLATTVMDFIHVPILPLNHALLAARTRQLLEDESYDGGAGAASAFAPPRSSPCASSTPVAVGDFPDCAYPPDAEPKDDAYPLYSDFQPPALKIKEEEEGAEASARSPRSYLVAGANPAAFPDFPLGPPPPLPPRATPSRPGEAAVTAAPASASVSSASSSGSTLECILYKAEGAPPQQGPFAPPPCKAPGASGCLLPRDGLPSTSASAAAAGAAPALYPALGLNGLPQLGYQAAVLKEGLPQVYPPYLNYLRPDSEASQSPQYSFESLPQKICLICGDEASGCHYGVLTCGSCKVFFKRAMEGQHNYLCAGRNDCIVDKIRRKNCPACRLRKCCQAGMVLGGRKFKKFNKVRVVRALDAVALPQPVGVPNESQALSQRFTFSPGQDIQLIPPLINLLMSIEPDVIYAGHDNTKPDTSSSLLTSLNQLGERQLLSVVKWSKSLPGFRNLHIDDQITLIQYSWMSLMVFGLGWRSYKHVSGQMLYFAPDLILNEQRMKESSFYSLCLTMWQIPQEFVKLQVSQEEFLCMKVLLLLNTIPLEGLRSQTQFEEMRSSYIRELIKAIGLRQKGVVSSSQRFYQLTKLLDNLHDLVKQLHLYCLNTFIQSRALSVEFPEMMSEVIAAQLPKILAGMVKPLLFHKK
In short: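 Competitive radiometric binding at 0 °C against tritium-labeled R5020 as the standard (RBA = 100). Values are the average of two experiments.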

[2] = biological target: T1, Progesterone receptor (Homo sapiens); test: Binding selectivity index as the ratio of RBA value to that of NSB value.
In short: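 BSI calculated as the ratio of RBA to NSB.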

[3] = biological target: T1, Progesterone receptor (Homo sapiens); test: Nonspecific binding affinity against progesterone receptor was estimated relative to compound R5020
[4] = Partition coefficient (logP); format: physicochemical; details: octanol/water
In short: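 log P(o/w) (octanol/water) estimated by a reversed-phase HPLC method.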

Rattus norvegicus [5] = organism: Rattus norvegicus; test: Tissue biodistribution into estrogen-primed immature female rat muscle at 1 hr time interval; format: ADME, organism-based; details: in vivo
In short: (§1)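 Immature female Sprague-Dawley rats (25 days old, ≈50 g, five per time point) primed with estradiol, 5 μg sc daily for 2 days in 50% ethanol/sunflower seed oil, used 24 h after the last injection. The 18F-labeled ligand was given iv by tail vein in 10% ethanol/saline. Decapitated at 1 or 3 h; blood and organs weighed and gamma-counted. Reported as %ID/g ± SD, n = 5.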

Rattus norvegicus [6] = organism: Rattus norvegicus; test: Tissue biodistribution into estrogen-primed immature female rat liver at 1 hr time interval; format: ADME, organism-based; details: in vivo; in short: as §1
Rattus norvegicus [7] = organism: Rattus norvegicus; test: Tissue biodistribution into estrogen-primed immature female rat uterus at 1 hr time interval; format: ADME, organism-based; details: in vivo; in short: as §1
Rattus norvegicus [8] = organism: Rattus norvegicus; test: Tissue biodistribution into estrogen-primed immature female rat blood at 1 hr time interval; format: ADME, organism-based; details: in vivo; in short: as §1
Rattus norvegicus [9] = organism: Rattus norvegicus; test: Tissue biodistribution into estrogen-primed immature female rat bone at 1 hr time interval; format: ADME, organism-based, Bone element; details: in vivo; in short: as §1
Rattus norvegicus [10] = organism: Rattus norvegicus; test: Tissue biodistribution into estrogen-primed immature female rat brain at 1 hr time interval; format: ADME, organism-based; details: in vivo; in short: as §1
Rattus norvegicus [11] = organism: Rattus norvegicus; test: Tissue biodistribution into estrogen-primed immature female rat uterus/blood at 1 hr time interval; format: ADME, organism-based; details: in vivo; in short: as §1
Rattus norvegicus [12] = organism: Rattus norvegicus; test: Tissue biodistribution into estrogen-primed immature female rat uterus/muscle at 1 hr time interval; format: ADME, organism-based; details: in vivo
Rattus norvegicus [13] = organism: Rattus norvegicus; test: Tissue biodistribution into estrogen-primed immature female rat fat at 1 hr time interval; format: ADME, organism-based, Adipose tissue; details: in vivo; in short: as §1
Rattus norvegicus [14] = organism: Rattus norvegicus; test: Tissue biodistribution into estrogen-primed immature female rat lung at 1 hr time interval; format: ADME, organism-based; details: in vivo; in short: as §1
Rattus norvegicus [15] = organism: Rattus norvegicus; test: Tissue biodistribution into estrogen-primed immature female rat ovaries at 1 hr time interval; format: ADME, organism-based, Female gonad; details: in vivo; in short: as §1
Rattus norvegicus [16] = organism: Rattus norvegicus; test: Tissue biodistribution into estrogen-primed immature female rat kidney at 1 hr time interval; format: ADME, organism-based; details: in vivo; in short: as §1

Structure (SMILES)	BSI [2]	NSB [3]	logP ([4]; read-out: logP)	logP [4]	RBA [1]	Injected dose/g (Rattus norvegicus [5]) [%]	Injected dose/g (Rattus norvegicus [6]) [%]	Injected dose/g (Rattus norvegicus [7]) [%]	Injected dose/g (Rattus norvegicus [8]) [%]	Injected dose/g (Rattus norvegicus [9]) [%]	Injected dose/g (Rattus norvegicus [10]) [%]	Uterus to blood concentration ratio (Rattus norvegicus [11]) [%]	Uterus to muscle uptake ratio (Rattus norvegicus [12]) [%]	Injected dose/g (Rattus norvegicus [13]) [%]	Injected dose/g (Rattus norvegicus [14]) [%]	Injected dose/g (Rattus norvegicus [15]) [%]	Injected dose/g (Rattus norvegicus [16]) [%]
CC1(c2ccc(F)cc2)O[C@@H]2CC3C4CCC5=CC(=O)CC[C@@H]5C4CC[C@]3(C)[C@]2(C(=O)CF)O1 (some centres undefined)	65	4.36	5.48		282												
CC(=O)[C@@]12OC(c3ccco3)O[C@@H]1CC1C3CCC4=CC(=O)CC[C@]4(C)C3CC[C@@]12C (some centres undefined)		1.69 and 2.08	4.56	4.76													
CC[C@@H]1C[C@H]2[C@@H]3CCC4=CC(=O)CC[C@@H]4[C@H]3CC[C@]2(C)[C@H]1C(=O)CO	206	0.97			200												
CC[C@@H]1C[C@H]2[C@@H]3CCC4=CC(=O)CC[C@@H]4[C@H]3CC[C@]2(C)[C@H]1C(=O)CF	374	1.87			700	0.42	3.34	6.43	0.25	3.18	0.63	26.26	15.98	3.56	0.47	2.86	1.05

Second part, led by results:

BSI [2]	NSB [3]	logP ([4]; read-out: logP)	logP [4]	Structure (SMILES)	RBA [1]	Injected dose/g (Rattus norvegicus [5]) [%]	Injected dose/g (Rattus norvegicus [6]) [%]	Injected dose/g (Rattus norvegicus [7]) [%]	Injected dose/g (Rattus norvegicus [8]) [%]	Injected dose/g (Rattus norvegicus [9]) [%]	Injected dose/g (Rattus norvegicus [10]) [%]	Uterus to blood concentration ratio (Rattus norvegicus [11]) [%]	Uterus to muscle uptake ratio (Rattus norvegicus [12]) [%]	Injected dose/g (Rattus norvegicus [13]) [%]	Injected dose/g (Rattus norvegicus [14]) [%]	Injected dose/g (Rattus norvegicus [15]) [%]	Injected dose/g (Rattus norvegicus [16]) [%]
2 and < 1	2.08 and 2.74	4.76	5.03	CC(=O)[C@@]12OC(C)(c3ccco3)O[C@@H]1CC1C3CCC4=CC(=O)CC[C@]4(C)C3CC[C@@]12C (some centres undefined)													
10	5.52			CC(=O)[C@@]12O[C@](C)(c3ccc(F)cc3)O[C@@H]1CC1C3CCC4=CC(=O)CC[C@]4(C)C3CC[C@@]12C (some centres undefined)	53	0.82	3.41	3.08	0.47	1.76	0.56	6.59	3.85	5.76	1.3	3.93	2.18
